Assay results pooled from the literature.
Protocols differ between the studies behind these lines.
Target: Ephrin type-A receptor 1 (EPHA1, Homo sapiens, UniProt P21709)
Residues used in one study (P21709 26-976): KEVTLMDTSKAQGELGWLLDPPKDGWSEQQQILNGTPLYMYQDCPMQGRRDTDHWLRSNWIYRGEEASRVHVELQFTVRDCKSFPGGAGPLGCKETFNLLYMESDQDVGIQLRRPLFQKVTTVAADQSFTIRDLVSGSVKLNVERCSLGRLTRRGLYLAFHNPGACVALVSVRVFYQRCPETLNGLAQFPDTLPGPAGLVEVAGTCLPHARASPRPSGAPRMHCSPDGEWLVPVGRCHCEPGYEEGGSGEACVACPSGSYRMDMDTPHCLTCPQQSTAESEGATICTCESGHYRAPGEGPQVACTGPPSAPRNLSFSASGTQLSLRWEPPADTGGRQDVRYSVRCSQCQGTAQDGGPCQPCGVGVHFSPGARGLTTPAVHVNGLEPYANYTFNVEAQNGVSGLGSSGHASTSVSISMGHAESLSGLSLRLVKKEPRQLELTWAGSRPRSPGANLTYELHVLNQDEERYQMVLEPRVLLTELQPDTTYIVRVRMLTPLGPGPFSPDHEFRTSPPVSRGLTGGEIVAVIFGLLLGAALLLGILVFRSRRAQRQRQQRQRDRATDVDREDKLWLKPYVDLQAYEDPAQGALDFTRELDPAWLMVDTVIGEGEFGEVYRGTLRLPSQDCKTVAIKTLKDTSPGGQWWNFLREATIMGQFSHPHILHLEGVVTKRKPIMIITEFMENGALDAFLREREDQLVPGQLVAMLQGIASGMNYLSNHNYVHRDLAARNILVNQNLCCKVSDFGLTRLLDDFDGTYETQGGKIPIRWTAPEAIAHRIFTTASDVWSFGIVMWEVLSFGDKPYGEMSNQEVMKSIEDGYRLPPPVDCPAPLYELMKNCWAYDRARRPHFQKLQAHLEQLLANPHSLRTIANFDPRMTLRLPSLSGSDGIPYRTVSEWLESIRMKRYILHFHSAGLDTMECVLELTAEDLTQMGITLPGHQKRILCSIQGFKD

The remaining binding of `Nc1ncc(-c2nc(N3CCOCC3)nc(N3CCOCC3)n2)c(C(F)F)n1` is reported as 68% (cell-free assay; competition with immobilised ligand; 10 µM).
`Cn1cc(-c2cc(F)cc(N3CCn4c(cc5c4CCCC5)C3=O)c2CO)cc(Nc2ccc(N3CCN(C4COC4)CC3)cn2)c1=O` has an inhibition of 19% (enzyme activity; inhibitor; 0.1 µM).
The remaining binding of `Cn1cncc1[C@@](O)(COc1ccc(C#N)cc1-c1ccc(OC(F)(F)F)cc1)c1ccc(C#N)cc1` is reported as 93% (cell-free assay; competition with immobilised ligand; 1 µM).
The inhibition of `Cn1cc(-c2cccc(N3CCc4c(sc5c4CC(C)(C)C5)C3=O)c2CO)cc(Nc2ccncn2)c1=O` is reported as 3% (enzyme activity; inhibitor; 1 µM).
For `COc1cc(Nc2ncc(F)c(Nc3ccc4c(n3)NC(=O)C(C)(C)O4)n2)cc(OC)c1OC`, the inhibition was 98% (binding; competition with immobilised ligand; 10 µM).
`CC(C)(C)c1cc(C=C(C#N)C#N)cc(Br)c1O` gave a remaining activity of 85.1% (enzyme activity; inhibitor; 0.5 µM).
The remaining binding of `Cc1nn(C)cc1-c1nc2c(N3CCN(Cc4ccc(Cl)cc4)CC3)c(Cl)cnc2[nH]1` is reported as 90% (binding; competition with immobilised ligand; 1 µM).
With `COc1ncccc1-c1cnn2ccc(N3CCN(C(=O)OC(C)C)CC3)nc12` the remaining binding was 84% (binding; competition with immobilised ligand; 1 µM).
With `O=c1[nH]c2ccccc2n1C1CCN(Cc2ccc(-c3[nH]c4cc5ncnc5cc4nc3-c3ccccc3)cc2)CC1` the remaining signal was 84.4% (cell-free assay; 0.5 µM).
